Measurements reported in publication PMC7557227 (ACS Omega, 2020).

Tests used:
[1] = tested on: F508del-CFTR in BHK cells; conditions: cited from earlier work
PARP1 = PARP1 (Homo sapiens, UniProt P09874); test: PARP enzymatic assay; format: biochemical; conditions: read-out: IC50 PARP1; dose response 1 nM to 1 mM
PARP16 = biological target: T1, PARP16 (Homo sapiens, UniProt Q8N5Y8); test: Modified PARP enzymatic assay with IRE-1 as substrate, PARP16; format: biochemical; conditions: for PARP16 inhibition at 1 μM: from dose response data; for Selectivity: greater IC50 potency for PARP16 compared with PARP3: ratio of IC50 values, in vitro; for IC50: read-out: IC50 PARP16, dose response 1 nM to 1 mM
T1 sequence (Q8N5Y8 1-322): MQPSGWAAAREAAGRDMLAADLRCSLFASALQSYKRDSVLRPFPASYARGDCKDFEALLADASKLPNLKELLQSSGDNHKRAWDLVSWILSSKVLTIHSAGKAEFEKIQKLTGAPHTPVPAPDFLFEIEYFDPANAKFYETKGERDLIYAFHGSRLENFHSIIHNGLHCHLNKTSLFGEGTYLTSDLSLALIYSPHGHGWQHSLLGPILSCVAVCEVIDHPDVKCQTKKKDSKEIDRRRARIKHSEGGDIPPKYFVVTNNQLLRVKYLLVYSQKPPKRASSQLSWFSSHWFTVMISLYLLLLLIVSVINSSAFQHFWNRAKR

PARP4 = PARP4 (Homo sapiens, UniProt Q9UKK3); test: PARP enzymatic assay, PARP4; format: biochemical; conditions: 10 μM; 0 equals no inhibition, 100 total inhibition; N = 5 (Table 5)
Procedure, shortened: (§1)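 Commercial recombinant PARP2, PARP4, PARP-5a and PARP-5b were assayed with a chemiluminescent universal PARP kit on histone-coated strip wells, following the manufacturer's protocol. Anchored histones served as the ADP-ribosylation substrate. Inhibition was read as loss of chemiluminescent signal.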

TANKYRASE1 = biological target: T2, TANKYRASE1 (Homo sapiens, UniProt O95271); test: PARP enzymatic assay, TANKYRASE1; format: biochemical; conditions: 10 μM; 0 equals no inhibition, 100 total inhibition; N = 5 (Table 5)
T2 sequence (O95271 1-1327): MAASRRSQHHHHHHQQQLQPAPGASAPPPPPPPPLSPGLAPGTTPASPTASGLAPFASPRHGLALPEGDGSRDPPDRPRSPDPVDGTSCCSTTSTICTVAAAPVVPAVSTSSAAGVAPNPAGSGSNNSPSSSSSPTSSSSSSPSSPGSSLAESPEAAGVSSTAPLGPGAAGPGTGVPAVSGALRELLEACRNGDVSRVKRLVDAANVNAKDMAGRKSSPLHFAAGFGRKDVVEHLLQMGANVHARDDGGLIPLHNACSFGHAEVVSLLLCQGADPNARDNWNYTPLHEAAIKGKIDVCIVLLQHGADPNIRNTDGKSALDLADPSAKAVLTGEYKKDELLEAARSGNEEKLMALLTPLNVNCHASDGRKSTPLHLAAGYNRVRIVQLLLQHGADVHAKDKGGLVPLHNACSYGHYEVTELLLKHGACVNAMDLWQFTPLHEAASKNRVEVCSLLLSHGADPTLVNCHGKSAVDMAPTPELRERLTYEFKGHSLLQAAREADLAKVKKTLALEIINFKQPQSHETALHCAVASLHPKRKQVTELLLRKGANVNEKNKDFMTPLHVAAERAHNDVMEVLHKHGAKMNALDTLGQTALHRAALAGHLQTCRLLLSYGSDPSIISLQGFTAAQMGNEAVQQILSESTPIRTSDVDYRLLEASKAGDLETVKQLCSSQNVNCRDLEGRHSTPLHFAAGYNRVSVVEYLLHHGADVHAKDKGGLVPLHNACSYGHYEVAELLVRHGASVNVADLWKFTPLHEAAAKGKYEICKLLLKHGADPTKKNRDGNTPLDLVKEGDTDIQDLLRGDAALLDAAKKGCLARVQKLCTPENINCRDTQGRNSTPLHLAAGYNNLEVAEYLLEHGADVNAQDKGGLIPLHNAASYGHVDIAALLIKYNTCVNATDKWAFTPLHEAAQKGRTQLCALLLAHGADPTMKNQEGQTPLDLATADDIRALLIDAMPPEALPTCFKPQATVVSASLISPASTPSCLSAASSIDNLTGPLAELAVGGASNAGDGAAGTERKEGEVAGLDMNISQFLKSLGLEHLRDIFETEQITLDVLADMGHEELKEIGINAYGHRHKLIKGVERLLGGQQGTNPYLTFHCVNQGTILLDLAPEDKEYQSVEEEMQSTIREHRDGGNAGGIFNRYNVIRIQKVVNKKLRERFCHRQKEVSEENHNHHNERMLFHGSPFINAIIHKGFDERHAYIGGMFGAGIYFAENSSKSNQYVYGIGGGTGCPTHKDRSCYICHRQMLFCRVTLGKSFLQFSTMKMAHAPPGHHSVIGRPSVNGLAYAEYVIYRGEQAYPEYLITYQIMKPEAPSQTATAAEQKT
Procedure, shortened: (§2)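 Recombinant human PARP-5a (tankyrase 1) and PARP-5b (tankyrase 2) were obtained commercially. Inhibition was measured with a universal chemiluminescent PARP kit according to the manufacturer's protocol. Anchored histone proteins coated on strip wells served as the ADP-ribosylation substrate.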

TANKYRASE 2 = biological target: T3, TANKYRASE 2 (Homo sapiens, UniProt Q9H2K2); test: PARP enzymatic assay, TANKYRASE 2; format: biochemical; conditions: 10 μM; 0 equals no inhibition, 100 total inhibition; N = 5 (Table 5)
T3 sequence (Q9H2K2 1-1166): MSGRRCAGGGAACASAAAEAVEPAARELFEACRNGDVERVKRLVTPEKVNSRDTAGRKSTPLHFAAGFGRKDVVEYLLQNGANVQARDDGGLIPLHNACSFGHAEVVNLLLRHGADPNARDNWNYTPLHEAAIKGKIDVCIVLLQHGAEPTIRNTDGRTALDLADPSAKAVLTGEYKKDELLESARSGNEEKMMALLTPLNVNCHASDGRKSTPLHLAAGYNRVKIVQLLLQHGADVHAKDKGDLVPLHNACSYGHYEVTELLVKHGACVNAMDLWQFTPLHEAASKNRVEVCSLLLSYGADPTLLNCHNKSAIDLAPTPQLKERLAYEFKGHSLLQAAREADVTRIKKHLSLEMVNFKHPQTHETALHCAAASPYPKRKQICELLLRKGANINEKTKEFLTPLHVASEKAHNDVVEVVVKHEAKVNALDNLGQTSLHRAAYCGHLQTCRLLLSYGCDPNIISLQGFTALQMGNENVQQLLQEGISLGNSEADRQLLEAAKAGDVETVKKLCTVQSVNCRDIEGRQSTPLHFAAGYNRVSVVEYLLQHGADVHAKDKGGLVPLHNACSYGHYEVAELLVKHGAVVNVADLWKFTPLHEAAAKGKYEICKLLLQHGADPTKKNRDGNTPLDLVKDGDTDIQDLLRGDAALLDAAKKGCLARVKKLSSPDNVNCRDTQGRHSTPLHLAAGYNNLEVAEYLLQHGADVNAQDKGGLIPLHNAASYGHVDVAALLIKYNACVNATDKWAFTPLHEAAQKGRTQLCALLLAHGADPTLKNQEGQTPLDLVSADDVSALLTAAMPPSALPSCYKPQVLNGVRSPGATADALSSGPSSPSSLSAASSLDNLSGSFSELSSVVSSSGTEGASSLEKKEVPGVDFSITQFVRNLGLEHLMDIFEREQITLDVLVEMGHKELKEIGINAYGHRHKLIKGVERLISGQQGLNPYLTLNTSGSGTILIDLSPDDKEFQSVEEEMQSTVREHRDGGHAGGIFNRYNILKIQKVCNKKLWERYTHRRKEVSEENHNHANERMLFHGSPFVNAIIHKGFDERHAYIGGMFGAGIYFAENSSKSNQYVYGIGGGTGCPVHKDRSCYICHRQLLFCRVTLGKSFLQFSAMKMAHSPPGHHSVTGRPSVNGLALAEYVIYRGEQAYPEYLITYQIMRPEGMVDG
Procedure, shortened: as §2

PARP3 = biological target: T4, PARP3 (Homo sapiens, UniProt Q9Y6F1); test: PARP enzymatic assay; format: biochemical; conditions: for PARP3 inhibition at 1 μM: from dose response data; for Inhibition of PARP3, mean (panel): 10 μM, 0 equals no inhibition, 100 total inhibition, N = 5 (Table 5); for IC50: read-out: IC50 PARP3, dose response 1 nM to 1 mM
T4 sequence (Q9Y6F1 1-533): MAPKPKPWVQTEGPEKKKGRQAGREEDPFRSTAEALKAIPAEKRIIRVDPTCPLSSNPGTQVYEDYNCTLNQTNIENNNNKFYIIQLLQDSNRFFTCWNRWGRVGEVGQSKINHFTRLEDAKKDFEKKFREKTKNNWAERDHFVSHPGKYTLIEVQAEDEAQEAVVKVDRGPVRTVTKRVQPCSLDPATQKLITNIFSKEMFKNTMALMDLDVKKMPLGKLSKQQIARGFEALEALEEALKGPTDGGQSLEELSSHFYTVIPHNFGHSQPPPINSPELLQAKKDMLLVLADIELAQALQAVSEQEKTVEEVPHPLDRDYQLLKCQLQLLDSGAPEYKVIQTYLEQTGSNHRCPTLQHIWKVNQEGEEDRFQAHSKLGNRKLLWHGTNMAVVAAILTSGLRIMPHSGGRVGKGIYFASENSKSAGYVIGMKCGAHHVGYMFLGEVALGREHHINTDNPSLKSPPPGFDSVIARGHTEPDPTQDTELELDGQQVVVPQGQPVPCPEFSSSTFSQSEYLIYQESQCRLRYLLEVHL

PARP2 = test: PARP enzymatic assay, PARP2; format: biochemical; conditions: 10 μM; 0 equals no inhibition, 100 total inhibition; N = 5 (Table 5)
Procedure, shortened: as §1

[2] = tested on: F508del-CFTR in BHK cells; test: FMP functional F508del-CFTR correction assay; format: cell-based, hamster; conditions: 1 μM each, 24 h pretreatment, forskolin + genistein, BHK cells (Figure 2C)
Procedure, shortened: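 BHK cells expressing F508del-CFTR were seeded at 25 000 cells per well and treated with test compound (1 μM) for 24 h, then washed with PBS. Cells were loaded with a voltage-sensitive oxonol-derived FLIPR dye plus quencher in low-chloride gluconate/HEPES buffer (pH 7.4) containing genistein (50 μM) for 5 min at room temperature. Forskolin (10 μM) was added, and the mean initial fluorescence rate (Vmax) was expressed as % of VX809 response.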

PARP5 = test: PARP enzymatic assay, PARP5; format: biochemical; conditions: 10 μM; 0 equals no inhibition, 100 total inhibition; N = 5 (Table 5)
Procedure, shortened: as §1

[3] = tested on: F508del-CFTR in BHK cells; test: HTS F508del-CFTR correction assay; format: cell-based, hamster; conditions: 24 h treatment
[4] = 1 μM each, BHK cells (Figure 2B)
[5] = 10 μM each, BHK cells (Figure 2A)

Sequence of PARP1 (P09874 whole entry): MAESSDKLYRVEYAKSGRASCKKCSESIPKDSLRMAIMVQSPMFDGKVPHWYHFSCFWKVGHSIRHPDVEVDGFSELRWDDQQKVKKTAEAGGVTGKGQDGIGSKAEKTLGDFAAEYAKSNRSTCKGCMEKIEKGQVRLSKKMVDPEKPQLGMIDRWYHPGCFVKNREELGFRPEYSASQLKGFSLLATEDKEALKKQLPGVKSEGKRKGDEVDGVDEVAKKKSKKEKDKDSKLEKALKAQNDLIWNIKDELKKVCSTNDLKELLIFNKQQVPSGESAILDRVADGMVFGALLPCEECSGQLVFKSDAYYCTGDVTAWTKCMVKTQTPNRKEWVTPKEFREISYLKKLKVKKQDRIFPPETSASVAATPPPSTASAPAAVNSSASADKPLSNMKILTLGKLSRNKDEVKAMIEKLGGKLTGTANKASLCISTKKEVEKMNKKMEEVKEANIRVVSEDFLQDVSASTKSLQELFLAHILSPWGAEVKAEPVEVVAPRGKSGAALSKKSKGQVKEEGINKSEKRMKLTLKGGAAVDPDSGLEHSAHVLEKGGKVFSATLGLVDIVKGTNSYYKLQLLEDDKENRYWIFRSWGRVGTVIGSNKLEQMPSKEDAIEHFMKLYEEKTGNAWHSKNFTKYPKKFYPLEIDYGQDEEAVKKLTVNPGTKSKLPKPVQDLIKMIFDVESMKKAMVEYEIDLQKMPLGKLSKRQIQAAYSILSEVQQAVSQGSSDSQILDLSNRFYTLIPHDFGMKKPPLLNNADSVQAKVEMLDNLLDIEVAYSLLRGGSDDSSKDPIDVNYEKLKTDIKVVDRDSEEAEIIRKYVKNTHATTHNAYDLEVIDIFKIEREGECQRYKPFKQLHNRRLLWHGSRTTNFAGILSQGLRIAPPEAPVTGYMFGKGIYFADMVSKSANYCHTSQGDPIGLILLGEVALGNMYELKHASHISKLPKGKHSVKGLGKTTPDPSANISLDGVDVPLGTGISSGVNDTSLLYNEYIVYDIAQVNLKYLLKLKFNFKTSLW
Sequence of PARP4 (Q9UKK3 whole entry, species assumed): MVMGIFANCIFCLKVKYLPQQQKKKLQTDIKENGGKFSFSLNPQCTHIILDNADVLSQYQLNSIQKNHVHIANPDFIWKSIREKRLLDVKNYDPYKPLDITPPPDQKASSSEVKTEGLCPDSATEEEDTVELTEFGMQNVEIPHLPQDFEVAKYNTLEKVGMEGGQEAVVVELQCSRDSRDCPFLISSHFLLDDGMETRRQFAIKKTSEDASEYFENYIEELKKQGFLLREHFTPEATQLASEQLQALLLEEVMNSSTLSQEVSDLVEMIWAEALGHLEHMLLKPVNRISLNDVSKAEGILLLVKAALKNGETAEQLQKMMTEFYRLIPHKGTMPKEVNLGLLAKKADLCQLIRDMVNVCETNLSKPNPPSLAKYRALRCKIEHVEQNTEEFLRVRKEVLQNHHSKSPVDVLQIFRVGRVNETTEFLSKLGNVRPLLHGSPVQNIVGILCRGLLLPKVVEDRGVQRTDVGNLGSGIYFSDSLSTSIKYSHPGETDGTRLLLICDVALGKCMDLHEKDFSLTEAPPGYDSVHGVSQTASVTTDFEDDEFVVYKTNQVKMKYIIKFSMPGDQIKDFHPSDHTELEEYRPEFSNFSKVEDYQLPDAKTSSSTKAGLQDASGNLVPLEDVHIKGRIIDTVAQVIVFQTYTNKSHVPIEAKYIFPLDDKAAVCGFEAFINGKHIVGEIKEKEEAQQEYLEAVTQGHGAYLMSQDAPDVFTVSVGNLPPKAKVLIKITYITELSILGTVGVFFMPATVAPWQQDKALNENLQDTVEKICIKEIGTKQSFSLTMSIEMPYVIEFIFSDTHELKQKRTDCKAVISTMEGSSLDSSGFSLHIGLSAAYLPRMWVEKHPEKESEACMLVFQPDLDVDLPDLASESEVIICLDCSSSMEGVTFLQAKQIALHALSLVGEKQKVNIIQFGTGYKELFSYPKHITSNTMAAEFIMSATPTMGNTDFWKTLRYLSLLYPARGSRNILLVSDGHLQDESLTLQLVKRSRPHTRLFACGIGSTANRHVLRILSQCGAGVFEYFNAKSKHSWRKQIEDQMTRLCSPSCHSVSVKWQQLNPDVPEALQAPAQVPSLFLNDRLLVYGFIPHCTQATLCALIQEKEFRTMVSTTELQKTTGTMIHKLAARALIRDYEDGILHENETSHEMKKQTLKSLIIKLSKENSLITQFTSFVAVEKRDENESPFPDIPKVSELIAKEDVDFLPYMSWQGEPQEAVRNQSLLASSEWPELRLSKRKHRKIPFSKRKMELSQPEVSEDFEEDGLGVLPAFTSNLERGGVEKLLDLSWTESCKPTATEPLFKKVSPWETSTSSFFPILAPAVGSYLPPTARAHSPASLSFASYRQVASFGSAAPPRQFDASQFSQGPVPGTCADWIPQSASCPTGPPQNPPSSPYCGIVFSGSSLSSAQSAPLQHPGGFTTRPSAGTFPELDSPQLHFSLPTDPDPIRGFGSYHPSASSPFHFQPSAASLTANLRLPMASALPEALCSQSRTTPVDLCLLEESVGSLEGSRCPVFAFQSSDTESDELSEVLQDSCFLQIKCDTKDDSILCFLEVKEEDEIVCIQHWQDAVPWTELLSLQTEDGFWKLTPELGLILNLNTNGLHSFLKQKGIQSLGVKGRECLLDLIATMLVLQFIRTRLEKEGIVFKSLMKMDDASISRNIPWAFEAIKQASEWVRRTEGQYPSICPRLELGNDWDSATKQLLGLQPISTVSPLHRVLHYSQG

Question: For `Nc1nc2c(c(C(=O)O)n1)-c1c([nH]c(Br)c1Br)C(=O)NC2` [compound 2, latonduine B], which “EC50 in the F508del-CFTR trafficking screening assay” value [1] is on record?
Answer: Its value is “low nanomolar”.

Question: Which results are given for latonduine A [compound 1]?
Answer: EC50 in the F508del-CFTR trafficking screening assay [1]: low nanomolar; IC50 (PARP1): 24.3 µM; PARP16 inhibition at 1 μM (PARP16): 79%; Selectivity: greater IC50 potency for PARP16 compared with PARP3 (PARP16): 8 fold; Selectivity: greater IC50 potency for PARP16 compared with PARP3 (PARP16; listed as Latonduine A (1)): ≈ 8 fold; IC50 (PARP16): 0.427 µM; Inhibition of PARP4, mean (panel) (PARP4): 18.3; Inhibition of TAN1, mean (panel) (TANKYRASE1): 11.7; Inhibition of TAN2, mean (panel) (TANKYRASE 2): 10.1; PARP3 inhibition at 1 μM (PARP3): 37%; Inhibition of PARP3, mean (panel) (PARP3): 83.7; IC50 (PARP3): 3.4 µM; Inhibition of PARP2, mean (panel) (PARP2): 21.6; Functional F508del-CFTR correction in FMP assay [2]: generates functional CFTR correction; Inhibition of PARP5, mean (panel) (PARP5): 9.9

Question: Which IC50 (PARP1) does the source give for `O=C1NCC(c2ccccc2)C(O)c2ccccc21` (racemic) [compound 5, (±)-5-hydroxy-4-phenyl-2,3,4,5-tetrahydro-1H-benzo[c]azepin-1-one] here?
Answer: Its IC50 is 20.1 µM.

Question: And the “F508del-CFTR corrector activity (surface expression) in HTS assay” value (“F508del-CFTR corrector activity” below) [3, 4]?
Answer: The value was “neither 5 or 6 alone shows corrector activity”.

Question: What about the “F508del-CFTR corrector activity” value [3, 5] of the same compound?
Answer: Its value is “neither compound 5 or 6 alone gives F508del-CFTR correction”.

Question: And the IC50 (PARP16)?
Answer: Its IC50 is 296 µM.

Question: What about the “Increase in relative PARP3/PARP16 IC50 potency compared with latonduine A (1)” value (PARP3) of the same compound?
Answer: Its value is 768 fold.

Question: And the “PARP3 inhibition at 1 μM” value (PARP3)?
Answer: The value was 39%.

Question: And the “Inhibition of PARP3, mean (panel)” value (PARP3)?
Answer: Its value is 95.6.

Question: And the “Selectivity: greater IC50 potency for PARP3 compared with PARP16” value (PARP3; ratio of IC50 values, in vitro)?
Answer: Its value is 96 fold.

Question: And the IC50 (PARP3)?
Answer: Its IC50 is 3.1 µM.

Question: For `O=C1NCC(c2ccccn2)C(O)c2cc(Cl)c(Cl)cc21` (racemic) [compound 6, (±)-7,8-dichloro-5-hydroxy-4-(pyridin-2-yl)-2,3,4,5-tetrahydro-1H-benzo[c]azepin-1-one], which IC50 (PARP1) is on record?
Answer: Its IC50 is 17.8 µM.

Question: What about the “F508del-CFTR corrector activity” value [3, 4] of the same compound?
Answer: Its value is “neither 5 or 6 alone shows corrector activity”.

Question: What about the “F508del-CFTR corrector activity” value [3, 5] of the same compound?
Answer: Its value is “neither compound 5 or 6 alone gives F508del-CFTR correction”.

Question: And the “PARP16 inhibition at 1 μM” value (PARP16)?
Answer: The value was 81%.

Question: What about the “Selectivity: greater IC50 potency for PARP16 compared with PARP3” value (PARP16) of the same compound?
Answer: Its value is 205 fold.

Question: What about the IC50 (PARP16) of the same compound?
Answer: Its IC50 is 0.362 µM.

Question: What about the “Inhibition of PARP3, mean (panel)” value (PARP3) of the same compound?
Answer: The value was 25.8.

Question: And the IC50 (PARP3)?
Answer: Its IC50 is 74.1 µM.
